In the library only some 4.3% were active in any assay of this set; here they are far more common.
MC4R antagonist: antagonists of human melanocortin 4 receptor (MC4R); P32245; MC4R-expressing cells, MTII-stimulated cAMP, LANCE TR-FRET; inhibition, % at 6.5 µM; 360,000 tested, 0.48% active; AID 540295;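 active = inhibition above its plate's cutoff, the mean of tested wells on that plate plus 3 SD, cut at about 29% in these data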;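 note: 0% = Melanotan II alone and 100% = Melanotan II plus saturating MCL0020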
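Assay system: U2OS cells stably expressing human melanocortin 4 receptor (MC4R) / Dosing: 6.5 µM / Timing: compound 30 min, challenge 1 h, detection 1 h / Measured by: Eu-cAMP/anti-cAMP TR-FRET, emission 671 nm / Replicates: singlicate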
TAAR1 agonist: agonists of human TAAR1; Q96RJ0; CHO RD-HGA16 TAAR1, Fluo-8 calcium fluorescence; vehicle wells 0%, saturating PEA agonist 100%; activation, % at 3 µM; 360,000 tested, 0.99% active; AID 624467;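 active = activation above the mean activation of all test compounds in the run plus 3 SD, cut at about 38% in these data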
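System: CHO RD-HGA16 cells carrying human TAAR1 plus Gα16; Incubation: 17-24 h seeding, 75 min 37 °C dye, 30 min RT; Measured by: Fluo-8 fluorescence, 5 s baseline then 140 s kinetic read; Control set: DMSO and PEA EC100; Replication: single well for each compound.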
MC4R ag barr: human MC4R agonism via beta-arrestin | U2OS MC4R beta-arrestin complementation, luminescence; percent of melanotan II response, DMSO zero | activation, % at 8.9 µM | 360,000 tested, 0.98% active | AID 540308;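 active = activation above a per-plate cutoff, the mean activation of sample wells on that plate plus 3 SD, cut at about 8% in these data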
B2AR ag: agonists of human beta-2 adrenergic receptor inducing internalization. P07550. Am2.2-beta2AR cells, FAP receptor internalization, flow cytometry. response, % (no concentration beside the values). 340,000 tested, 0.43% active. AID 504454;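 active = response above a set limit, near 3 SD of response in nonfluorescent compounds, cut at about 42% in these data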
Target sequence (P07550 whole entry, looked up): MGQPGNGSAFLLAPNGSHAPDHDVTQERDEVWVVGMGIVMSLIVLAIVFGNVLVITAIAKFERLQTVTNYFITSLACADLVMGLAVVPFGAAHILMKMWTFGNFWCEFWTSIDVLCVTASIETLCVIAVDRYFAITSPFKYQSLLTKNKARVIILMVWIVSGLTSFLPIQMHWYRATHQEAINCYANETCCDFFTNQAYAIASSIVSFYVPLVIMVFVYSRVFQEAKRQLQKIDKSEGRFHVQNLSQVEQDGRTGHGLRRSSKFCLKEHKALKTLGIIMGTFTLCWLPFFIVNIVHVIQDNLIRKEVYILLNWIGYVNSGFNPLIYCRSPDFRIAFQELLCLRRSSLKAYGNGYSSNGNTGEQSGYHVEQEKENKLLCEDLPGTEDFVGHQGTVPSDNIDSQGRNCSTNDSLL
HTR2A ag: mouse HTR2A agonism via beta-arrestin recruitment; CHO-K1 mHTR2A beta-arrestin complementation, luminescence; percent of 30 µM serotonin response; P35363; 360,000 tested, 0.66% active; AID 624169; activation, % at 7.6 µM;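 active = activation above a run cutoff, the mean activation of all tested compounds plus 3 SD, cut at about 14% in these data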;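 note: 0% = plate median of compound wells and 100% = 30 µM serotonin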
TAAR1 antagonist: human TAAR1 antagonism; inhibition, % at 3 µM; 360,000 tested, 1.5% active; AID 624466; Q96RJ0; CHO RD-HGA16 TAAR1, Fluo-8 calcium fluorescence, antagonist;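 active = inhibition above a per-plate cutoff, the mean inhibition of test compounds on that plate plus 3 SD, cut at about 49% in these data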;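 note: 0% = DMSO plus EC80 beta-PEA response and 100% = DMSO alone without agonist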
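Material: RD-HGA16 CHO cells with stable hTAAR1 and Gα16; Dosing: single nominal final test compound concentration of 3 µM; Schedule: seeding 17-24 h prior, 75-min 37 °C, 30-min RT dye loading; Detection: kinetic Fluo-8 calcium fluorescence measurement; Measure: % inhibition from peak post-agonist over basal fluorescence ratio; Benchmarks: vehicle and agonist controls.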
* = called active by the depositor; i = inactive; · = not tested or not shown.

SMILES	MC4R antagonist	TAAR1 agonist	MC4R ag barr	B2AR ag	HTR2A ag	TAAR1 antagonist
COC(=O)c1sc2ncccc2c1OCc1c(Cl)cccc1Cl	-1	12	20*	0	1	15
C=CCC[C@H](Cc1ccc(F)cc1)C(=O)OC[C@@H](Cc1c[nH]c2ccccc12)NC(=O)[C@@H](CC=C)CC(=O)NCCO	7	22	-1	25	1	43
CCN(CC)S(=O)(=O)c1cc(NC(=O)c2n[nH]c(=O)c3ccccc23)ccc1C	14	3	-4	-4	2	-2
O=C(CSc1nnc2ccccn12)NNC(=O)c1cccc([N+](=O)[O-])c1	5	1	-2	1	2	-13
COc1ccc(NC(=O)/C(Cl)=C(/Cl)S(=O)Cc2ccccc2Cl)cn1 (configuration not stated)	·	·	·	58*	·	·
CCCCNc1c(-c2ccc(SC(C)CC)cc2)nc2ccccn12 (configuration not stated)	10	12	0	12	0	96*
Cc1ccccc1OCCNc1cc(N2CC(C)NC(C)C2)ccc1[N+](=O)[O-] (configuration not stated)	-5	49*	0	21	-11	23
CSCCC(NC(=O)c1ccco1)C(=O)NCC(C)(C)N1CCOCC1 (configuration not stated)	11	3	2	24	-1	-3
CN(C)C(=O)c1cccc(-c2cccc(-c3nc(C(=O)NCc4ccccc4)cc4c3[C@@H](CCO)N(S(=O)C(C)(C)C)C4)c2)c1 (some centres not stated)	·	9	·	·	6	61*
O=C1NC(=S)S/C1=C\C=C\c1ccc([N+](=O)[O-])o1	16	58*	1	32	2	72*
CCOc1ccccc1NC(=O)Nc1ccc2c(c1)OCO2	-5	-1	-2	-1	0	-12
Cc1cc(-n2c(C)cc(C(=O)CCl)c2C)no1	-12	2	2	65*	2	-5
O=C1C(=C(I)I)c2ccccc2-c2ccccc21	22	3	-1	76*	-1	7
CC(C)(C)c1cccc(N/C(=C\C(=O)c2ccccc2)c2ccccc2)c1	·	0	·	·	·	-18
Cc1cccc(/C=C\c2nc3ccccc3c(=O)[nH]2)c1	-4	2	2	3	-5	4
CCCCCCN1C[C@H](n2cc(C3CC3)nn2)[C@@H](O)C[C@@H]1c1ccc(Cl)cc1	4	0	0	·	0	-11
Cn1cnc([N+](=O)[O-])c1Sc1ccc(C(C)(C)C)cc1	13	42*	2	-90	-11	28
CCC(=O)NC1=C(Cl)C(=O)C(NC(=O)CC)=C(Cl)C1=O	-21	46*	1	26	12	50*
COc1cc(/C=C/c2ccc3cccc(OC)c3n2)c(O)c([N+](=O)[O-])c1	11	7	-1	3	-1	-6
COc1ccc(CCNC(=O)CN2C(=O)C(=O)N(C3CCCC3)C2=O)cc1OC	-5	3	-5	2	5	-6
C/C(=N\NC(=O)Cc1csc(N2CCOCC2)n1)c1ccccc1	14	8	-2	-2	2	3
CC1=NOC(=O)/C1=C\c1ccc(-c2cccc(Cl)c2)o1	7	·	-4	101*	-3	·
CN(Cc1cnccn1)C(=O)C1CCC(=O)N(CCc2ccc(Cl)cc2)C1 (configuration not stated)	2	1	2	-4	-2	-4
C/C(CC(=O)Nc1ccc2c(c1)OCCO2)=N\NC(=O)c1ccccc1F	1	4	2	45*	0	-9
O=C(c1ccc([N+](=O)[O-])cc1)N1CCN(C2=NS(=O)(=O)c3ccccc32)CC1	-5	1	1	-2	1	5
SMILES	MC4R antagonist	TAAR1 agonist	MC4R ag barr	B2AR ag	HTR2A ag	TAAR1 antagonist
S=C1Cc2ccccc2N1	-1	43*	7	40	10	3
COc1ccc(CCNCCC(c2ccccc2)c2ccccc2)cc1OC	-5	13	0	·	-4	0
COc1cccc(-c2nn(-c3ccc(C)cc3)cc2C(=O)N2CCc3cc(OC)c(OC)cc3C2)c1	7	7	2	17	-6	63*
Cc1oc2c(c(=O)c1C)C(=O)CC(c1ccccc1)C2 (configuration not stated)	1	10	-2	4	-4	2
CC1CCN(CCNC(=O)c2ccc3c(=O)n(Cc4ccc(Cl)cc4)c(=S)[nH]c3c2)CC1	13	·	9.9*	12	-9	·
CCCOC(=O)c1ccc(OCC(O)Cn2c(C)nc3ccccc32)cc1 (configuration not stated)	5	6	0	2	5	54*
Cc1ccccc1C(=O)N1[C@@H](C(C)C)COc2cc(Br)ccc2S1(=O)=O	10	0	0	14	1	18
Cn1c(SCC(=O)N2CCc3ccccc3C2)nnc1-c1ccncc1	6	6	0	-4	-2	2
Cc1ccc(CN2CC(N3CCC[C@@H]3C)CS2(=O)=O)cc1 (some centres not stated)	·	1	·	·	·	-9
Cc1cc(C)n(Cc2ccc(NC(=O)c3ccc(COc4ccccc4Br)cc3)cc2)n1	-2	5	0	3	3	49*
CC(C)(C)S(=O)N1Cc2cc(C(=O)NCC(F)(F)F)nc(-c3cccc(-c4cccc(F)c4)c3)c2[C@H]1CCO (some centres not stated)	·	10	·	·	-5	62*
Cn1cnc(C(=O)NCc2ccc(CNC(=O)OC(C)(C)C)cc2)c1C(=O)NCc1ccc(CNC(=O)OC(C)(C)C)cc1	2	10	-2	3	-3	36
CCOC(=O)C(=O)NCc1ccc(/C=C2/N=C(C)C(C(=O)OCC)=C2O)o1	-21	0	-2	-3	0	-20
CCOC(=O)C1CCCN(C(=O)c2cc3nc(-c4cccc(OC)c4)cc(C(F)(F)F)n3n2)C1 (configuration not stated)	-3	6	1	3	-4	63*
COc1ccccc1CCn1cnc(-c2ccc(OC)c(OC)c2)c1C(C)C	·	42*	·	·	-9	26
O=C(c1ccc(F)cc1)C1CCN(CCCn2c(=O)[nH]c3ccccc32)CC1	·	1	·	·	·	0
CC(C)C[C@H](NC(=O)c1[nH]cnc1C(=O)N[C@H](C)c1ccccc1)C(=O)OC(C)(C)C	9	-1	1	9	1	12
COc1ccc(C(=O)N2CCN(c3cccc(C)c3C)CC2)cc1S(=O)(=O)NC1CC1	0	2	-1	3	-7	-13
